Experimental data taken from ChEMBL document CHEMBL4364341, “Radiosensitization of Head and Neck Squamous Cell Carcinoma (HNSCC) by a Podophyllotoxin” (ACS Med Chem Lett, 2019).
Activity calls are given as the source filed them. The rule behind the calls is not given here.

Columns and labels:
Type in all cases: functional
SCC-25 [1] = test: Selectivity ratio of IC50 for antiproliferative activity against human SCC25 cells assessed as reduction in colony formation unit to IC50 for antiproliferative activity against human SCC25 cells assessed as reduction in colony formation unit followed by irradiation with 5 Gy IR
SCC-25 [2] = test: Synergistic induction of cell cycle arrest in human SCC25 cells assessed as decrease in accumulation at S phase at 0.5 uM followed irradiation with 5Gy IR incubated for 24 hrs by propidium iodide staining based flow cytometry
Outline: (§1)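 FaDu or SCC-25 cells, untreated, given 5 Gy IR, drug, or drug plus 5 Gy. Cell-cycle distribution by propidium iodide staining and flow cytometry at 6 h and 24 h after treatment. G0/G1, S and G2/M fractions compared with control by t test.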

FaDu [3] = test: Antiproliferative activity against human FADU cells assessed as reduction in cell viability at 1 uM after 6 days by MTT assay relative to control; conditions: 144 h
Outline: (§2)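 FaDu or SCC-25 cells were grown in DMEM with 10% FBS at 37 °C and 5% CO2. They were seeded at 1000 cells/well in 96-well plates for 24 h, then dosed with compound (fresh DMSO stock diluted in medium) or vehicle. After 1 h, X-rays were given with a sliding 5 mm lead shield, so one plate held 0, 2.5, 5 and 10 Gy columns. After 6 days, MTT (0.5 mg/mL, 45 min) was added, then DMSO, and A570 was read. Values were normalised to the unirradiated vehicle control. Fractional inhibition = 1 − surviving fraction.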

FaDu [4] = test: Antiproliferative activity against human FADU cells assessed as fractional inhibition at 5 uM after 6 days in absence of irradiation by MTT assay; outline: as §2
FaDu [5] = test: Synergistic antiproliferative activity against human FADU cells assessed as combination index at 0.5 uM preincubated for 1 hr followed by irradiation with 2.5 Gy IR and measured after 6 days by MTT assay
Outline: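 Combination index was calculated by the Chou–Talalay median-effect method from the 6-day MTT viability data of the single-plate compound/X-ray (2.5, 5, 10 Gy) design. CI < 1 denotes synergy, CI = 1 additivity and CI > 1 antagonism.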

SCC-25 [6] = test: Antiproliferative activity against human SCC25 cells assessed as fractional inhibition at 0.05 uM after 6 days in absence of irradiation by MTT assay; outline: as §2
SCC-25 [7] = test: Synergistic antiproliferative activity against human SCC25 cells assessed as fractional inhibition at 0.005 uM preincubated for 1 hr followed by irradiation with 2.5 Gy IR and measured after 6 days by MTT assay (reference value: 0.011)
Outline: (§3)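 SCC-25 cells seeded 1000/well in 96-well plates in DMEM/10% FBS and left 24 h. Drug or vehicle added, then after 1 h X-irradiated to 2.5, 5 or 10 Gy on one plate using a shifted lead shield. Plates incubated 6 days, then MTT (0.5 mg/mL, 45 min), DMSO solubilisation, absorbance at 570 nm. Fractional inhibition = 1 − fraction of surviving cells.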

SCC-25 [8] = test: Synergistic antiproliferative activity against human SCC25 cells assessed as fractional inhibition at 0.05 uM preincubated for 1 hr followed by irradiation with 5 Gy IR and measured after 6 days by MTT assay (reference value: 0.133); outline: as §3
SCC-25 [9] = test: Synergistic antiproliferative activity against human SCC25 cells assessed as fractional inhibition at 0.5 uM preincubated for 1 hr followed by irradiation with 5 Gy IR and measured after 6 days by MTT assay (reference value: 0.133); outline: as §3
SCC-25 [10] = test: Synergistic antiproliferative activity against human SCC25 cells assessed as combination index at 0.05 uM preincubated for 1 hr followed by irradiation with 5 Gy IR and measured after 6 days by MTT assay
Outline: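 SCC-25 cells grown in DMEM with 10% FBS at 37 °C, 5% CO2, seeded 1000 cells/well in 96-well plates and left 24 h. Drug in DMSO, diluted in complete medium, added 1 h before X-irradiation. A movable 5 mm lead shield gave 0, 2.5, 5 or 10 Gy on one plate. After 6 days, MTT readout at 570 nm. Combination index by Chou–Talalay from viability data.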

FaDu [11] = test: Induction of cell cycle arrest in human FADU cells at 0.5 uM by propidium iodide staining based flow cytometry
Outline: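 Cell-cycle distribution was measured by propidium iodide staining and flow cytometry. Readings were taken 6 and 24 h after compound alone, 5 Gy IR alone, or the combination, against control.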

FaDu [12] = test: Synergistic induction of cell cycle arrest in human FADU cells assessed as increase in accumulation at G2/M phase at 0.5 uM followed irradiation with 5Gy IR incubated for 24 hrs by propidium iodide staining based flow cytometry; outline: as §1
SCC-25 [13] = test: Synergistic induction of cell cycle arrest in human SCC25 cells assessed as increase in accumulation at G2/M phase at 0.5 uM followed irradiation with 5Gy IR incubated for 24 hrs by propidium iodide staining based flow cytometry; outline: as §1
FaDu [14] = test: Synergistic induction of apoptosis in human FADU cells at 0.5 uM followed irradiation with 5Gy IR incubated for 48 hrs by annexin V FITC and propidium iodide staining based flow cytometry
Outline: (§4)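 FaDu or SCC-25 cells, untreated, given 5 Gy IR, drug, or both. Apoptotic cells measured by annexin V flow cytometry 48 h after treatment. Percentage compared with control by t test.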

SCC-25 [15] = test: Synergistic induction of apoptosis in human SCC25 cells at 0.5 uM followed irradiation with 5Gy IR incubated for 48 hrs by annexin V FITC and propidium iodide staining based flow cytometry; outline: as §4

COc1ccc2c(c1)N(CCO)C1=C(C(=O)OC1)C2c1ccccc1 (stereo not given)
Ratio IC50 (SCC-25 [1]): 2 | Activity (SCC-25 [2]): Active | inhibition at 1 µM (FaDu [3]): 20% | fractional inhibitory concentration index (FICI) (FaDu [4]): 0.437 | CI (FaDu [5]): 0.377 | fractional inhibitory concentration index (FICI) (SCC-25 [6]): 0.005 | fractional inhibitory concentration index (FICI) (SCC-25 [7]): 0.015 | fractional inhibitory concentration index (FICI) (SCC-25 [8]): 0.05 | fractional inhibitory concentration index (FICI) (SCC-25 [9]): 0.658 | CI (SCC-25 [10]): 1.753 | Activity (FaDu [11]): inactive | fold change (FC) (FaDu [12]): 2 | fold change (FC) (SCC-25 [13]): 2 | fold change (FC) (FaDu [14]): 3 | fold change (FC) (SCC-25 [15]): 7
